Each structure is given as a SMILES string. A value given as a limit tells only on which side of the number the result lay.

Assay [1] deals with Recombinant human Aβ1–42 peptide (Homo sapiens, UniProt P05067). In words: Aβ1–42 aggregation assay. It is filed as biochemical. Put shortly: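 Recombinant human Aβ1–42 (HFIP-treated) dissolved in DMSO, diluted into PBS (50 mM NaH2PO4, 100 mM NaCl, pH 7.40); final 20 μM Aβ1–42 with 5 μM ThT ± test compound at 10, 2, 0.4, 0.08 μM (from 10 mM DMSO stocks). Incubated 37°C for 24 h; ThT fluorescence read every 10 min, ex 460/em 508 nm. IC50 from concentration-response curves; mean ± SEM, 4 independent experiments.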
Chain of Recombinant human Aβ1–42 peptide (P05067 672-713): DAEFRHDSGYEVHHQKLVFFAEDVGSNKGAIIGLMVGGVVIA

In assay [2] the target is T1, preformed Aβ1–42 fibrils (Homo sapiens, UniProt P05067). In words: Aβ1–42 disaggregation assay. It is filed as biochemical. A digest of the protocol:
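Fibrils preformed by incubating 20 μM recombinant human Aβ1–42 with 5 μM ThT in PBS buffer (pH 7.40), 37°C, 24 h. Test compound then added at final 10, 2, 0.4, 0.08 μM, or DMSO control, and incubated a further 7 h at 37°C. ThT fluorescence read every 2.5 min (ex 460/em 508 nm). EC50 from curves of percent change in ThT intensity versus concentration. Four independent experiments, duplicate samples; mean ± SEM.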

Assay [3] has as its target T1, preformed Aβ1–42 fibrils. Nature of the assay: Atomic force microscopy imaging of preformed Aβ1–42 fibrils. The settings on record: 25 μM fibrils with 25 μM amentoflavone, 1 h.
Assay [4] deals with Aβ1–42 fibrils (Homo sapiens, UniProt P05067). Nature of the assay: SDS-PAGE electrophoresis and immunoblotting with anti-Aβ antibody 6E10. The settings on record: 25 μM fibrils with 25 μM amentoflavone, glutaraldehyde cross-linked. (Immunoblotting shows a protein as a band on a membrane.)
Chain of Aβ1–42 fibrils (P05067 672-713): as above

T1 sequence (P05067 672-713): as above

As usually defined, the IC50 is the concentration that inhibits the measured activity by half. For orientation: EC50 means the concentration giving half of the maximal effect. A higher EC50 goes with lower potency in that assay. Regarding `COc1ccc(-c2cc(=O)c3c(O)cc(O)c(-c4cc(-c5cc(=O)c6c(O)cc(O)cc6o5)ccc4OC)c3o2)cc1` [Isoginkgetin, isoginkgetin], in assay [1], the IC50 came out at 1800 ± 380 nM. In assay [2], this compound returned an EC50 of more than 10000 nM.

In the case of `COc1ccc(-c2cc(=O)c3c(O)cc(O)cc3o2)cc1-c1c(O)cc(O)c2c(=O)cc(-c3ccc(O)cc3)oc12` [Bilobetin, bilobetin], in assay [1], the IC50 worked out at 1530 ± 200 nM. In assay [2], this compound showed an EC50 of 2450 ± 1280 nM.

With `COc1cc(O)c2c(=O)cc(-c3ccc(O)cc3)oc2c1-c1cc(-c2cc(=O)c3c(O)cc(O)cc3o2)ccc1O` [Sotetsuflavone, sotetsuflavone], in assay [1], the IC50 was found to be 8700 ± 1210 nM. In addition, the EC50 in assay [2] is more than 10000 nM.

`COc1cc(O)c2c(=O)cc(-c3ccc(O)c(-c4c(O)cc(O)c5c(=O)cc(-c6ccc(O)cc6)oc45)c3)oc2c1` [Sequoiaflavone]: in assay [1], the IC50 came to 290 ± 10 nM. In assay [2], this compound gave an EC50 of 2040 ± 790 nM.

Consider `COc1cc(O)c2c(=O)cc(-c3ccc(OC)c(-c4c(O)cc(O)c5c(=O)cc(-c6ccc(O)cc6)oc45)c3)oc2c1` [Ginkgetin, ginkgetin], for which the IC50 in assay [1] came to 4920 ± 1310 nM. The EC50 in assay [2] is 6810 ± 4080 nM.

For `O=c1cc(-c2ccc(O)c(-c3c(O)cc(O)c4c(=O)cc(-c5ccc(O)cc5)oc34)c2)oc2cc(O)cc(O)c12` [Amentoflavone, amentoflavone], in assay [1], the IC50 was 260 ± 30 nM. It took 590 ± 190 nM to reach a half-maximal effect in assay [2] (EC50). Also, in assay [2] (concentration-dependent decline, preformed Aβ1–42 fibrils), the “Time to decline of ThT fluorescent intensity after addition” value is not above 30 min. For the same compound, in assay [2] (concentration-dependent, preformed Aβ1–42 fibrils), the “Time to lowering of ThT fluorescent intensity after the treatment” value is not above 1 h. The “Structural change of preformed Aβ1–42 fibrils (AFM)” value in assay [3] was “conformational changes of the fibrils into amorphous Aβ1–42 aggregates”. Moreover, the “Conversion of Aβ1–42 fibrils to oligomers and monomers (immunoblot)” value in assay [4] is “did not increase the conversion of Aβ1–42 fibrils to oligomers and monomers”.

Values taken from publication PMC7059817 (Biomolecules & Therapeutics, 2019).
